Values after ≈ are worked out from the molar mass of the structure shown. Active and inactive are the calls of the source. The calls are words filed in the database; no cut-off is given here.

As usually defined, the Emax is the size of the effect at its maximum, as opposed to the concentration needed. In general, IC50 refers to the concentration that gives 50% inhibition. The term MIC denotes the least concentration at which growth counts as inhibited. Low values mean a more susceptible organism, high ones a less susceptible organism.

Test [1] deals with Aorta. Nature of the test: Vasorelaxation activity in Wistar rat endothelium-removed thoracic aortic ring assessed as inhibition of noradrenaline-induced contraction. Type of test: functional, tissue-based. In short, it runs like this:
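Endothelium removed from the rings, confirmed by absence of relaxation to carbachol 1 uM. Rings held at 3 g in oxygenated Krebs (37 °C, pH 7.4) and precontracted with noradrenaline 0.3 uM. Cumulative concentration-response curves recorded isometrically. Relaxation calculated by comparing tone before and after compound addition.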

Test [2] has as its system Aorta. The test is described as follows: Vasorelaxation activity in Wistar rat endothelium-intact thoracic aortic ring assessed as inhibition of noradrenaline-induced contraction. The test is classed as functional, tissue-based. In short, it runs like this: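 Thoracic aortic rings (3-5 mm) with endothelium intact, held at 3 g tension in Krebs solution at 37 °C, pH 7.4, gassed O2/CO2 19:1. Isometric tension recorded. Rings precontracted with noradrenaline 0.3 uM, then given cumulative concentrations. Relaxation taken from tone before and after addition. Vehicle and positive control run in parallel.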

The subject of test [3] is Mycobacterium tuberculosis. The test is described as follows: Antimycobacterial activity against Mycobacterium tuberculosis by microplate blue alamar assay. Type of test: functional. In short, it runs like this: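 Modified microplate Alamar Blue assay (MABA) against M. tuberculosis. Pure compounds tested over 100.00 to 3.13 µg/mL. Activity recorded as the minimal inhibitory concentration (MIC).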

The subject of test [4] is Brain. The test is described as follows: Increase in GABA release in mouse cortical brain slice at 20 ug/mL upto 180 seconds. The test is classed as functional, tissue-based. An outline of the steps: (§1)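 Anterior cortex slices (250-300 um) cut by hand after decapitation, held at 4 °C in oxygenated modified Krebs-Ringer (pH 7.4) with amino-oxyacetic acid 10.0 uM, then 10 min in basal medium at 37 °C. Compound at a final 20.0 ug/mL; aliquots sampled at 0.5-3.0 min. GABA and glutamate measured by HPLC after O-phthaldialdehyde derivatization and expressed per mg slice protein. Untreated control; mean ± SEM, 3 independent experiments.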

The test system of test [5] is Brain. The test is described as follows: Increase in GABA release in mouse cortical brain slice at 20 ug/mL after 30 seconds. Type of test: functional, tissue-based. In short, it runs like this:
as §1

Test [6] relates to Brain. The test is described as follows: Increase in glutamic acid release in mouse cortical brain slice assessed per mg of protein at 20 ug/mL upto 180 seconds. Type of test: functional. In short, it runs like this: as §1

As for `CCCCCC1CCCCCCCCCC(=O)O[C@@H]2[C@@H](O[C@@H]3O[C@@H](C)[C@H](OC(=O)CCCCCCCCC[C@@H](CCCCC)O[C@@H]4O[C@H](C)[C@@H](O)[C@H](O)[C@H]4O[C@@H]4O[C@H](CO)[C@@H](O)[C@H](O)[C@H]4O[C@@H]4O[C@@H](C)[C@H](O[C@@H]5O[C@H](C)[C@@H](OC(=O)C(C)CC)[C@H](O)[C@H]5O)C(O)C4OC(=O)C(C)C(C)O)[C@@H](O)[C@@H]3O)[C@H](C)O[C@@H](O[C@H]3[C@H](O[C@H]4[C@H](O1)O[C@H](C)[C@@H](O)[C@@H]4O)O[C@H](COC(=O)C(C)C(C)O)[C@@H](O)[C@@H]3O)[C@@H]2OC(=O)C(C)C(C)O` (stereo partly drawn) [TYRIANTHIN A], the result in the test with Aorta [1] was inactive. In the test on Aorta [2], the Emax is 81.8% and the IC50 worked out at 240 nM. In addition, the MIC in test [3] is 100 µg/mL (≈ 47.7 µM). Also, in the test with Brain [4], the result was Active. Further, the result with Brain [5] was Active. In the test on Brain [6], this compound returned an Activity of 100 pmol.
For `CCCCCC1CCCCCCCCCC(=O)O[C@@H]2[C@@H](O[C@@H]3O[C@@H](C)[C@H](OC(=O)CCCCCCCCC[C@@H](CCCCC)O[C@@H]4O[C@H](C)[C@@H](O)[C@H](O)[C@H]4O[C@@H]4O[C@H](CO)[C@@H](O)[C@H](O)[C@H]4O[C@@H]4O[C@@H](C)[C@H](O[C@@H]5O[C@H](C)[C@@H](O)[C@H](O)[C@H]5O)C(O)C4OC(=O)CCC)[C@@H](O)[C@@H]3O)[C@H](C)O[C@@H](O[C@H]3[C@H](O[C@H]4[C@H](O1)O[C@H](C)[C@@H](O)[C@@H]4O)O[C@H](COC(=O)C(C)C(C)O)[C@@H](O)[C@@H]3O)[C@@H]2OC(=O)C(C)C(C)O` (stereo partly drawn) [TYRIANTHIN B], the outcome in the test with Aorta [1] and with Brain [4] was inactive. Moreover, in the test on Aorta [2], the IC50 was determined as 140 nM. The same compound showed an MIC in test [3] of 100 µg/mL (≈ 50.5 µM). The outcome in the test with Brain [5] was Active. This compound gave an Activity in the test with Brain [6] of 180 pmol.

Values taken from ChEMBL document CHEMBL1154031, “Glycolipid ester-type heterodimers from Ipomoea tyrianthina and their pharmacological activity” (Bioorg Med Chem Lett, 2009).
